Experiments:
HeLa = assay: Cytotoxicity against human HeLa cells after 72 hrs by MTT assay; assay type: functional, cell-based
Procedure, shortened: (§1)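 Cells seeded at 4.5 to 5.0 × 10^4 cells/mL/well in 24-well plates, exposed to compounds in DMSO for 72 h. MTT in PBS pH 7.2 added, formazan dissolved in DMSO, absorbance read at 540 nm. % growth inhibition = (1 − treated/untreated absorbance) × 100. Three independent experiments in quadruplicate.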

SW480 = assay: Cytotoxicity against human SW480 cells after 72 hrs by MTT assay; assay type: functional, cell-based; conditions: SW480, 72 h; procedure, shortened: as §1
SW-620 = assay: Cytotoxicity against human SW620 cells after 72 hrs by MTT assay; assay type: functional, cell-based; conditions: SW-620, 72 h; procedure, shortened: as §1
K562 = assay: Cytotoxicity against human K562 cells after 72 hrs by MTT assay; assay type: functional, cell-based; conditions: K562, 72 h; procedure, shortened: as §1
[1] = target: DNA topoisomerase 2-alpha (Homo sapiens, UniProt P11388); assay: Inhibition of human DNA topoisomerase 2-mediated Crithidia fasciculata kDNA decatenation using ethidium bromide staining by agarose gel electrophoresis
Procedure, shortened: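 Crithidia fasciculata kDNA (5 µg/mL) with 4 units human Topo II in 30 mM Tris–HCl pH 7.6, 60 mM NaCl, 8 mM MgCl2, 15 mM 2-mercaptoethanol, 3 mM ATP, 8% DMSO, 30 min at 37 °C. Proteinase K follows, then chloroform/isoamyl extraction and agarose gel with ethidium bromide. Decatenated plus linear DNA quantified densitometrically as % of total. Screened at 160 µM, IC50 from 1–160 µM curves.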

Chain of DNA topoisomerase 2-alpha (P11388 whole entry): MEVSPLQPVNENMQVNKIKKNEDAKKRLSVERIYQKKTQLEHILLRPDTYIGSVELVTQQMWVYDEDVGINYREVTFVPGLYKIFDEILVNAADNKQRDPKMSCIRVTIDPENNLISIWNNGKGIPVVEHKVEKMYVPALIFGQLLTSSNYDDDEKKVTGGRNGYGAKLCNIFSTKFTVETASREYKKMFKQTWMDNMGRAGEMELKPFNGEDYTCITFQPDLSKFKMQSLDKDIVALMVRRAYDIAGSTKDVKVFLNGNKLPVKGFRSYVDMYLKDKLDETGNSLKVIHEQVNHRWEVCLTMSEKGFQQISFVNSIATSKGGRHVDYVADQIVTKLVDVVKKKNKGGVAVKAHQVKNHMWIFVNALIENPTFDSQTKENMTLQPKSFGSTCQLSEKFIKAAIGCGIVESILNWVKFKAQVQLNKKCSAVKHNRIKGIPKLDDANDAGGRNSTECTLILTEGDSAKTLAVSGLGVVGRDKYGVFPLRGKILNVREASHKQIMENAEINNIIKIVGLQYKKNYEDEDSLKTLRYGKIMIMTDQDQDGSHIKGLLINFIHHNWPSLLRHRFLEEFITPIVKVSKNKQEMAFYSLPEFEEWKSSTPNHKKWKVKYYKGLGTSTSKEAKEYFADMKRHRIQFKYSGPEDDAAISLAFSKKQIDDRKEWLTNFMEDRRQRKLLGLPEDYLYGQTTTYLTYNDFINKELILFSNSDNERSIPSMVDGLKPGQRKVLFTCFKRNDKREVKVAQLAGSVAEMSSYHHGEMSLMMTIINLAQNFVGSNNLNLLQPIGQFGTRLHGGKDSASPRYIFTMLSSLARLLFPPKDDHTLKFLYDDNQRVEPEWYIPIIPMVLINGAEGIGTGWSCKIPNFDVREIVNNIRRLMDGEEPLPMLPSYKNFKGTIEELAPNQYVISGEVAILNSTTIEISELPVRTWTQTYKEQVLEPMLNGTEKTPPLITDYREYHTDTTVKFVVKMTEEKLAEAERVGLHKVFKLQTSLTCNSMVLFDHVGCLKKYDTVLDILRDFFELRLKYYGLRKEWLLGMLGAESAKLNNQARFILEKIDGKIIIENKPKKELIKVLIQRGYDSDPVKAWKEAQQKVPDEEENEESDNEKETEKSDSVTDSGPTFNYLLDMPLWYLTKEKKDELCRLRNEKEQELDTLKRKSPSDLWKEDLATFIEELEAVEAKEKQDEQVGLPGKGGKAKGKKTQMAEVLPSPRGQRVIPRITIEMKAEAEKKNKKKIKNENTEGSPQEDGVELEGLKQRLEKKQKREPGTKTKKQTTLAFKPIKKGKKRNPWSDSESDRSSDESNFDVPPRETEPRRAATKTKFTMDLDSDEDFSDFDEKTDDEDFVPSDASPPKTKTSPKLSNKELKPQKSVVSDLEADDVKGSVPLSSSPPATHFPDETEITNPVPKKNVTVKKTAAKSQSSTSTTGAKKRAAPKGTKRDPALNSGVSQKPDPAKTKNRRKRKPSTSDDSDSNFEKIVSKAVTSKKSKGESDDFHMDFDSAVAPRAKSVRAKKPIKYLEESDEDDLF

Row | IC50 [1] [µM] | Compound | IC50 (HeLa) [µM] | IC50 (SW480) [µM] | IC50 (SW-620) [µM] | IC50 (K562) [µM]
1 | 29.6 | CSc1nc2c(Nc3cccc(NC(C)=O)c3)c3ccccc3nc2s1 | > 80 | > 80 | > 80 | > 80
2 | 169 | CCN(CC)CCNc1nc2c(Nc3ccccc3)c3ccccc3nc2s1 | 16 | 37.7 | 21.6 | 16.8
3 | 18 | CSc1nc2c(Nc3cc(N)cc(CO)c3)c3ccccc3nc2s1 | > 80 | > 80 | > 80 | > 80
4 | 21.2 | CSc1nc2c(Nc3cccc(Cl)c3)c3ccccc3nc2s1 | 69.4 | > 80 | > 80 | 80.3
5 | 20.5 | CSc1nc2c(Nc3ccc(Cl)cc3)c3ccccc3nc2s1 | > 80 | > 80 | > 80 | 79.5
6 | 15.4 | CSc1nc2c(Nc3cccc(C(F)(F)F)c3)c3ccccc3nc2s1 | 43.3 | 65.1 | 62.3 | 67.1
7 | 12.3 | CNc1cccc(Nc2c3ccccc3nc3sc(SC)nc23)c1 | 46.2 | > 80 | > 80 | 46.9
8 | 16.7 | CSc1nc2c(Nc3cccc(N)c3)c3ccccc3nc2s1 | > 80 | > 80 | > 80 | > 80
9 |  | CSc1nc2c(Nc3ccccc3)c3ccccc3nc2s1 | > 80 | > 80 | > 80 | > 80
10 | 64.3 | CSc1nc2c(Nc3cccc(O)c3)c3ccccc3nc2s1 | > 80 | > 80 | > 80 | > 80
11 |  | CCOC(=O)c1cccc(Nc2c3ccccc3nc3sc(SC)nc23)c1 | > 80 | > 80 | > 80 | > 80
12 |  | CCN(CC)CCNc1nc2c(Nc3cccc(C#N)c3)c3ccccc3nc2s1 | 13.3 | 13.1 | 14.6 | 12.5
13 |  | CSc1nc2c(Nc3ccc(C#N)cc3)c3cc(F)ccc3nc2s1 | > 80 | > 80 | > 80 | 
14 |  | COc1ccc(Nc2c3cc(F)ccc3nc3sc(SC)nc23)cc1 | > 80 | > 80 | > 80 | 54.9
15 |  | Clc1c2ccccc2nc2sc(N3CCCCC3)nc12 | > 80 | > 80 | > 80 | > 80
16 |  | CN1CCN(c2nc3c(Cl)c4ccccc4nc3s2)CC1 | > 80 | > 80 | > 80 | > 80
17 |  | c1ccc(Nc2c3ccccc3nc3sc(N4CCCCC4)nc23)cc1 | > 80 | > 80 | > 80 | > 80
18 |  | CCN(CC)CCNc1nc2c(Nc3cccc(OC)c3)c3ccccc3nc2s1 | 19.2 | 11.5 | 20 | 23.5

Row | IC50 [1] [µM] | Compound | IC50 (HeLa) [µM] | IC50 (SW480) [µM] | IC50 (SW-620) [µM] | IC50 (K562) [µM]
19 |  | CCN(CC)CCNc1nc2c(Nc3ccc(C#N)cc3)c3ccccc3nc2s1 | 15.2 | 14.2 | 16.5 | 8.36
20 | 40.9 | CCN(CC)CCCNc1nc2c(Nc3cccc(Cl)c3)c3ccccc3nc2s1 | 7.46 | 7.91 | 10.2 | 9.84
21 |  | CCN(CC)CCCNc1nc2c(Nc3ccc(Cl)cc3)c3ccccc3nc2s1 | 8.82 | 4.92 | 7.48 | 3.36
22 |  | CCN(CC)CCNc1nc2c(Nc3ccc(Cl)cc3)c3ccccc3nc2s1 | 10.2 | 12.6 | 12.2 | 7.26
23 |  | CCN(CC)CCCNc1nc2c(Nc3cccc(C#N)c3)c3ccccc3nc2s1 | 19.2 | 11.5 | 19.7 | 12.9
24 |  | CCN(CC)CCCNc1nc2c(Nc3ccccc3)c3ccccc3nc2s1 | 6.27 | 6.9 | 16.6 | 7.52
25 |  | CSc1nc2c(Nc3ccccc3)c3cc(F)ccc3nc2s1 | > 80 | > 80 | > 80 | > 80
26 |  | CSc1nc2c(Nc3cccc(C#N)c3)c3cc(F)ccc3nc2s1 | > 80 | > 80 | > 80 | 55.4
27 |  | Clc1c2ccccc2nc2sc(N3CCOCC3)nc12 | > 80 | > 80 | > 80 | > 80
28 |  | c1ccc(Nc2c3ccccc3nc3sc(N4CCOCC4)nc23)cc1 | > 80 | > 80 | > 80 | > 80
29 |  | CSc1nc2c(Nc3cccc(/C(C)=N\O)c3)c3ccccc3nc2s1 | 34.2 | 37.3 | 39.4 | 32.8
30 |  | CCN(CC)CCCNc1nc2c(Nc3ccc(C#N)cc3)c3ccccc3nc2s1 | 24.2 | 22.7 | 29.2 | 12.9
31 |  | COc1cccc(Nc2c3cc(F)ccc3nc3sc(SC)nc23)c1 | 15.8 | 13.7 | 12.2 | 
32 |  | CCN(CC)CCNc1nc2c(Nc3cccc(Cl)c3)c3ccccc3nc2s1 | 9.12 | 14.3 | 17.8 | 12.2
33 |  | CSc1nc2c(Nc3cccc(C(C)=O)c3)c3ccccc3nc2s1 | > 80 | > 80 | > 80 | > 80
34 |  | CCN(CC)CCNc1nc2c(Nc3ccc(OC)cc3)c3ccccc3nc2s1 | 13.6 | 12 | 16.4 | 10.9
35 |  | CN1CCN(c2nc3c(Nc4ccccc4)c4ccccc4nc3s2)CC1 | 60.7 | 41.8 | > 80 | 73
36 | 9.94 | COc1cc(NS(C)(=O)=O)ccc1Nc1c2ccccc2nc2ccccc12 [AMSACRINE] | 9.5 | 27.7 | 16.7 | 19.9

Reference: ChEMBL document CHEMBL1139240, “Synthesis, cytotoxic activity, DNA topoisomerase-II inhibition, molecular modeling and structure-activity relationship of 9-anilinothiazolo[5,4-b]quinoline derivatives” (Bioorg Med Chem, 2009)
